Results: ChEMBL document CHEMBL1772954, “Antifungal, cytotoxic and SAR studies of a series of N-alkyl, N-aryl and N-alkylphenyl-1,4-pyrrolediones and related compounds” (Bioorg Med Chem, 2011)
≈ marks a conversion by molar mass, not a printed value.

What was measured:
Assay type in all cases: functional
Saccharomyces cerevisiae = experiment: Antifungal activity against Saccharomyces cerevisiae ATCC 9763
How it was run: (§1)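 CLSI M27-A3 broth microdilution in RPMI-1640 buffered to pH 7.0 with MOPS. Inoculum 1-5 × 10^3 CFU/mL. Compound twofold dilutions from 250 to 0.24 µg/ml, final DMSO <1%. Incubated at 35 °C in a moist, dark chamber and read at 48 h. MIC is the lowest concentration giving total growth inhibition. For MFC, 5 µL from clear wells was plated in duplicate on SDA; MFC is the lowest concentration with no growth.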

Candida tropicalis = experiment: Antifungal activity against Candida tropicalis C 131 2000; how it was run: as §1
Candida albicans = experiment: Antifungal activity against Candida albicans ATCC 10213; how it was run: as §1
Trichophyton rubrum = experiment: Antifungal activity against Trichophyton rubrum C 113 2000
How it was run: (§2)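 Dermatophytes tested by CLSI M38-A2 microdilution in MOPS-buffered RPMI-1640 at pH 7.0. Inoculum 1-5 × 10^3 CFU/mL; compounds 250 to 0.24 µg/ml in twofold steps, final DMSO <1%. Incubated at 28 °C in a moist, dark chamber and read according to control growth. MIC is the lowest concentration with complete inhibition. MFC is the lowest concentration with no growth after duplicate subculture on SDA.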

Aspergillus niger = experiment: Antifungal activity against Aspergillus niger ATCC 9029
How it was run: (§3)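 Broth microdilution per CLSI M38-A2 in RPMI-1640 with MOPS at pH 7.0. Inoculum 1-5 × 10^3 CFU/mL, with twofold compound dilutions spanning 250-0.24 µg/ml (final DMSO <1%). Plates incubated at 35 °C, moist and dark, and read when the control fungus had grown. MIC is total growth inhibition. MFC comes from subculturing clear wells in duplicate onto SDA.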

[1] = system: Trichophyton mentagrophytes; experiment: Antifungal activity against Trichophyton mentagrophytes ATCC 9972; how it was run: as §2
Cryptococcus neoformans = experiment: Antifungal activity against Cryptococcus neoformans ATCC 32264; how it was run: as §1
Aspergillus flavus = experiment: Antifungal activity against Aspergillus flavus ATCC 9170; how it was run: as §3
Nannizzia gypsea = experiment: Antifungal activity against Microsporum gypseum C 115 2000; how it was run: as §2
Aspergillus fumigatus = experiment: Antifungal activity against Aspergillus fumigatus ATCC 26934; how it was run: as §3

Row | Structure (SMILES) | MIC (Saccharomyces cerevisiae) | MIC (Candida tropicalis) | MIC (Candida albicans) | MIC (Trichophyton rubrum) | MIC (Aspergillus niger) | MIC [1] | MIC (Cryptococcus neoformans) | MIC (Aspergillus flavus) | MIC (Nannizzia gypsea) | MIC (Aspergillus fumigatus) | MFC (Saccharomyces cerevisiae) | MFC (Candida tropicalis) | MFC (Candida albicans) | MFC (Trichophyton rubrum) | MFC (Aspergillus niger) | MFC [1] | MFC (Cryptococcus neoformans) | MFC (Aspergillus flavus) | MFC (Nannizzia gypsea) | MFC (Aspergillus fumigatus)
1 | O=C1CCC(=O)N1CCCc1ccccc1 | > 250 µg/mL | > 250 µg/mL | > 250 µg/mL | > 250 µg/mL | > 250 µg/mL | > 250 µg/mL | > 250 µg/mL | > 250 µg/mL | > 250 µg/mL | > 250 µg/mL | > 250 µg/mL | > 250 µg/mL | > 250 µg/mL | > 250 µg/mL | > 250 µg/mL | > 250 µg/mL | > 250 µg/mL | > 250 µg/mL | > 250 µg/mL | > 250 µg/mL
2 | O=C1C(c2ccccc2)=C(c2ccccc2)C(=O)N1CCCc1ccccc1 | > 250 µg/mL | > 250 µg/mL | > 250 µg/mL | > 250 µg/mL | > 250 µg/mL | > 250 µg/mL | > 250 µg/mL | > 250 µg/mL | > 250 µg/mL | > 250 µg/mL | > 250 µg/mL | > 250 µg/mL | > 250 µg/mL | > 250 µg/mL | > 250 µg/mL | > 250 µg/mL | > 250 µg/mL | > 250 µg/mL | > 250 µg/mL | > 250 µg/mL
3 | CC1=CC(O)N(CCCCc2ccccc2)C1=O (stereo not given) | > 250 µg/mL | > 250 µg/mL | > 250 µg/mL | > 250 µg/mL | > 250 µg/mL | > 250 µg/mL | > 250 µg/mL | > 250 µg/mL | > 250 µg/mL | > 250 µg/mL | > 250 µg/mL | > 250 µg/mL | > 250 µg/mL | > 250 µg/mL | > 250 µg/mL | > 250 µg/mL | > 250 µg/mL | > 250 µg/mL | > 250 µg/mL | > 250 µg/mL
4 | O=C1C(Cl)=C(Cl)C(=O)N1c1ccccc1 | > 250 µg/mL | > 250 µg/mL | > 250 µg/mL | > 250 µg/mL | > 250 µg/mL | > 250 µg/mL | > 250 µg/mL | > 250 µg/mL | > 250 µg/mL | > 250 µg/mL | > 250 µg/mL | > 250 µg/mL | > 250 µg/mL | > 250 µg/mL | > 250 µg/mL | > 250 µg/mL | > 250 µg/mL | > 250 µg/mL | > 250 µg/mL | > 250 µg/mL

Second part, led by results:

Row | MIC (Saccharomyces cerevisiae) | MIC (Candida tropicalis) | MIC (Candida albicans) | MIC (Trichophyton rubrum) | MIC (Aspergillus niger) | MIC [1] | MIC (Cryptococcus neoformans) | MIC (Aspergillus flavus) | MIC (Nannizzia gypsea) | MIC (Aspergillus fumigatus) | Structure (SMILES) | MFC (Saccharomyces cerevisiae) | MFC (Candida tropicalis) | MFC (Candida albicans) | MFC (Trichophyton rubrum) | MFC (Aspergillus niger) | MFC [1] | MFC (Cryptococcus neoformans) | MFC (Aspergillus flavus) | MFC (Nannizzia gypsea) | MFC (Aspergillus fumigatus)
5 | > 250 µg/mL | > 250 µg/mL | > 250 µg/mL | > 250 µg/mL | > 250 µg/mL | > 250 µg/mL | 250 µg/mL (≈ 1430 µM) | > 250 µg/mL | > 250 µg/mL | > 250 µg/mL | O=C1C=CC(O)N1c1ccccc1 (stereo not given) | > 250 µg/mL | > 250 µg/mL | > 250 µg/mL | > 250 µg/mL | > 250 µg/mL | > 250 µg/mL | > 250 µg/mL | > 250 µg/mL | > 250 µg/mL | > 250 µg/mL
6 | 62.5 µg/mL (≈ 288 µM) | 125 µg/mL (≈ 575 µM) | 62.5 µg/mL (≈ 288 µM) | 62.5 µg/mL (≈ 288 µM) | > 250 µg/mL | 31.2 µg/mL (≈ 144 µM) | 62.5 µg/mL (≈ 288 µM) | 250 µg/mL (≈ 1150 µM) | 62.5 µg/mL (≈ 288 µM) | 125 µg/mL (≈ 575 µM) | O=C1C=CC(O)N1CCCc1ccccc1 (stereo not given) | 125 µg/mL (≈ 575 µM) | 250 µg/mL (≈ 1150 µM) | > 250 µg/mL | 250 µg/mL (≈ 1150 µM) | > 250 µg/mL | 62.5 µg/mL (≈ 288 µM) | > 250 µg/mL | > 250 µg/mL | 125 µg/mL (≈ 575 µM) | 250 µg/mL (≈ 1150 µM)
7 | 250 µg/mL (≈ 1230 µM) | 250 µg/mL (≈ 1230 µM) | 62.5 µg/mL (≈ 308 µM) | 62.5 µg/mL (≈ 308 µM) | > 250 µg/mL | 31.2 µg/mL (≈ 154 µM) | 62.5 µg/mL (≈ 308 µM) | > 250 µg/mL | 62.5 µg/mL (≈ 308 µM) | > 250 µg/mL | O=C1C=CC(O)N1CCc1ccccc1 (stereo not given) | > 250 µg/mL | > 250 µg/mL | 125 µg/mL (≈ 615 µM) | 125 µg/mL (≈ 615 µM) | > 250 µg/mL | 62.5 µg/mL (≈ 308 µM) | > 250 µg/mL | > 250 µg/mL | 125 µg/mL (≈ 615 µM) | > 250 µg/mL
